*1 amine or outer side, *2 acyl side, *3 side chain or, on linkers, in order; H or OH if unused. Where a SMILES comes first, the peptide text is derived from it. The star is where a group is joined. X4 = CC(ON(C(C)(C)C)C(C)(C)C)c1ccc(O*)cc1; Suc = O=C(CCC(=O)[*:2])[*:1]
Legend:
[1] = tested on: caspase 3/7 activation in U87 cells; assay: Caspase-Glo 3/7 assay in U87 cells; type: cell-based, human; conditions: doxorubicin 2 μM
Summary of the method: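 U87 human glioblastoma cells were grown in DMEM with 10% FBS at 37 °C and 5% CO2, then seeded and cultured for 48 h before treatment. Doxorubicin 2 μM served as the apoptosis control, and signals were followed over time up to 48 h. For Caspase-Glo 3/7, plate and reagent were equilibrated to room temperature, then reagent was added to the wells. After 15 min at room temperature, luminescence was read.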

U87 cells = assay: RealTime-Glo Annexin V Apoptosis and Necrosis Assay in U87 cells; type: cell-based, human; conditions: doxorubicin 2 μM
Summary of the method: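 U87 cells were kept in DMEM with 10% FBS at 37 °C and 5% CO2, seeded for 48 h, then exposed to doxorubicin 2 μM as the apoptosis control and followed up to 48 h. RealTime-Glo detection reagent was added to the live-cell medium. Annexin V binding was read by luminescence. Necrosis was read as fluorescence of a cell-impermeant DNA dye (ex 485/em 530 nm) after 60 min at 37 °C.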

[2] = tested on: U87 human glioblastoma cell line; assay: PrestoBlue viability test on U87 cells with or without HNE; type: cell-based; conditions: 48 h
Summary of the method: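 U87 cells were seeded and cultured for 48 h, then switched to serum-free DMEM. Test compound (0–400 μM) and HNE 0.68 μM were added; where used, eglin C 10 μM was added before HNE. After 1 h, 10% serum was added and incubation continued for 24, 48 or 72 h. PrestoBlue reagent (1/10 volume) was added for 30 min at 37 °C, and fluorescence was read at ex 560/em 590 nm.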

**Q.** How did the “caspase activity (positive control)” value [1] turn out when `COc1cccc2c1C(=O)c1c(O)c3c(c(O)c1C2=O)C[C@@](O)(C(=O)CO)C[C@@H]3O[C@H]1C[C@H](N)[C@H](O)[C@H](C)O1` [doxorubicin] was run?
**A.** Its value is “increases between 24 and 48 h”.

**Q.** What about the “DNA+ labeling (positive control)” value (U87 cells) of the same molecule?
**A.** The value was “increases regularly until 48 h”.

**Q.** What about the “annexin V labeling (positive control)” value (U87 cells; timing similar to caspase (24 to 48 h)) of the same molecule?
**A.** The value was “highly AV+”.

**Q.** What about the “U87 population still viable” value ([2]; doxorubicin 2 μM) of the same molecule?
**A.** The value was 50%.

**Q.** How did the “effect on viability in the presence of HNE” value ([2]; U87 cells, prodrug 0–400 μM, HNE 0.68 μM) turn out when `CC(NC(=O)CCC(=O)O)C(=O)NC(C)C(=O)N1CCCC1C(=O)NC(C(=O)Oc1ccc(C(C)ON(C(C)(C)C)C(C)(C)C)cc1)C(C)C` (stereo not drawn) [suc-AAPV-phenol-DBNO, Acid 4-((1-((1-(2-((1-(4-(1-((di-tert-butylamino)oxy)ethyl)phenoxy)-3-methyl-1-oxobutan-2-yl)carbamoyl)pyrrolidin-1-yl)-1-oxopropan-2-yl)amino)-1-oxopropan-2-yl)amino)-4-oxobutanoic Acid] (Suc-AAPV-X4; configuration not given here) was run?
**A.** The value was “does not have any measurable effect”.

B1: eglin C: a potent HNE inhibitor (CIBA-GEIGY) (protein, UniProt P01051 1-70, looked up)
Eglin C: TEFGSELKSFPEVVGKTVDQAREYFTLHYPQYDVYFLPEGSPVTLDLRYNRVRVFYNPGTNVVNHVPHVG
**Q.** Which “rescue of U87 cells from prodrug + HNE cytotoxicity by elastase inhibitor” value ([2]; eglin C 10 μM added just before HNE 0.68 μM, four prodrugs) does the source give for B1 here?
**A.** The value was “rescues the cells”.

— PMC9289877 (Journal of Medicinal Chemistry, 2022)
